Data: ChEMBL document CHEMBL5236607, “Membrane-Active Cyclic Amphiphilic Peptides: Broad-Spectrum Antibacterial Activity Alone and in Combination with Antibiotics” (J Med Chem, 2022)
The source made the active and inactive calls. The calls are words filed in the database; no cut-off is given here. Peptide text beside a SMILES is read from it.

Columns and labels:
Staphylococcus aureus [1] = test: Synergistic antibacterial activity against methicillin resistant Staphylococcus aureus ATCC BAA-1556 incubated for 24 hrs in presence of levofloxacin by checkerboard assay; format: functional
Outline: (§1)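 Checkerboard assay. Inoculum from an LB overnight culture at 0.5 McFarland, diluted 1/150 in MH media. […] Incubated 37 °C for 24 h. FICI = MIC combination/MIC alone summed over both agents. Triplicate.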

Pseudomonas aeruginosa = test: Synergistic antibacterial activity against Pseudomonas aeruginosa ATCC […] assessed as fractional inhibitory concentration index incubated for 24 hrs in presence of tobramycin by checkerboard assay; format: functional
Klebsiella pneumoniae = test: Synergistic antibacterial activity against Klebsiella pneumoniae ATCC BAA-1705 fractional inhibitory concentration index incubated for 24 hrs in presence of meropenem by checkerboard assay; format: functional
Outline: (§2)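 Checkerboard assay in MH broth. Inoculum from an LB overnight culture set to 0.5 McFarland and diluted 1/150. […] Each agent was also titrated alone. Incubation 24 h at 37 °C. FIC = combination MIC/individual MIC; FICI = sum of the FICs. Triplicate.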

[2] = Membrano-lytic effect in bacterial inner membrane mimic DOPC/DOPG (7:3) large unilamellar vesicles assessed as calcein leakage at 50 ug/ml measured after 90 mins by multimode microplate reader assay; format: cell membranes; details: dose 50.0 µg/ml
Outline: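 Calcein (70 mM) loaded into extruded 100 nm LUVs: DOPC:DOPG 7:3 (w/w) as the bacterial mimic, DOPC/cholesterol 10:1 (w/w) as the mammalian mimic. Free dye removed by gel filtration. Liposomes at 40 μM final lipid in PBS mixed 1:1 with peptide (5–50 μg/mL). Fluorescence (ex 490/em 520 nm) read every 10 min for 100 min; Triton X-100 defines 100% release. Triplicate.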

Cell membrane [3] = test: Membrano-lytic activity against methicillin resistant Staphylococcus aureus assessed as loss of membrane fluidity at 4 times MIC after 1 hr by SEM analysis; format: subcellular
Cell membrane [4] = test: Membrano-lytic activity against Escherichia coli assessed as membrane atrophy at 4 times MIC after 1 hr by SEM analysis; format: subcellular
Outline: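 E. coli ATCC BAA-2452 from overnight culture, suspended at 10^7 CFU/mL in 10 mM PBS pH 7.4. […] Fixed in 4% glutaraldehyde in cacodylate buffer pH 7.4 for 3 h at 4 °C, ethanol-dehydrated, HMDS-dried, Au/Pd-coated, then imaged by FE-SEM.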

Staphylococcus aureus [5] = test: Induction of resistance development in methicillin resistant Staphylococcus aureus ATCC BAA-1556 assessed as increase in MIC by microtiter plate reader assay; format: functional, organism-based
Outline: (§3)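 Serial passage resistance assay with 2-fold microdilution MICs in 96-well plates. Each passage takes the well with the highest concentration still permitting growth, adjusts it to 0.5 McFarland, and dilutes it to a final 5 × 10^5 CFU/mL for the next passage. Eighteen passages; MIC recorded at each. Triplicate.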

Escherichia coli [6] = test: Induction of resistance development in Escherichia coli ATCC 25922 assessed as increase in MIC by microtiter plate reader assay; format: functional, organism-based
Escherichia coli [7] = test: Induction of resistance development in Escherichia coli ATCC BAA-2452 assessed as increase in MIC by microtiter plate reader assay; format: functional, organism-based; outline: as §3
Escherichia coli [8] = test: Synergistic antibacterial activity against Escherichia coli ATCC 25922 incubated for 24 hrs in presence of meropenem by checkerboard assay; format: functional; outline: as §2
Escherichia coli [9] = test: Synergistic antibacterial activity against Escherichia coli ATCC 25922 fractional inhibitory concentration index incubated for 24 hrs in presence of meropenem by checkerboard assay; format: functional; outline: as §1

Compound: N=C(N)NCCC[C@@H]1NC(=O)[C@H](CCCNC(=N)N)NC(=O)[C@H](CCCNC(=N)N)NC(=O)[C@H](Cc2c[nH]c3ccccc23)NC(=O)[C@H](Cc2c[nH]c3ccccc23)NC(=O)[C@H](Cc2c[nH]c3ccccc23)NC(=O)[C@H](Cc2c[nH]c3ccccc23)NC(=O)[C@H](CCCNC(=N)N)NC(=O)[C@H](CCCNC(=N)N)NC1=O
- MIC (Staphylococcus aureus [1]): 1 µg/mL
- fractional inhibitory concentration index (FICI) (Pseudomonas aeruginosa): 0.5
- fractional inhibitory concentration index (FICI) (Klebsiella pneumoniae): 0.5
- Activity [2]: 100%
- Activity (Cell membrane [3]): Active
- Activity (Cell membrane [4]): Active
- Activity (Staphylococcus aureus [5]): inactive
- Activity (Escherichia coli [6]): inactive
- Activity (Escherichia coli [7]): inactive

Compound: N=C(N)NCCC[C@@H]1NC(=O)[C@H](CCCNC(=N)N)NC(=O)[C@H](CCCNC(=N)N)NC(=O)[C@H](CCCNC(=N)N)NC(=O)[C@H](Cc2c[nH]c3ccccc23)NC(=O)[C@H](Cc2c[nH]c3ccccc23)NC(=O)[C@H](Cc2c[nH]c3ccccc23)NC(=O)[C@H](Cc2c[nH]c3ccccc23)NC(=O)[C@H](CCCNC(=N)N)NC(=O)[C@H](CCCNC(=N)N)NC1=O (cyclo(RRRRRRWWWW))
- MIC (Escherichia coli [8]): 0.125 µg/mL
- fractional inhibitory concentration index (FICI) (Escherichia coli [9]): 0.375
